Source: ChEMBL document CHEMBL3758086, “Inhibitory effect of phenothiazine- and phenoxazine-derived chloroacetamides on Leishmania major growth and Trypanosoma brucei trypanothione reductase” (Eur J Med Chem, 2016)
Calls of active or inactive are those of the source. The rule behind the calls is not given here.

Legend:
[1] = molecular target: Trypanothione reductase (Trypanosoma brucei brucei) (UniProt P39051); assay: Reversible inhibition of recombinant Trypanosoma brucei trypanothione reductase
K562 = assay: Cytotoxicity against human K562 cells assessed as cell growth inhibition after 48 hrs by Neubauer counting chamber analysis; format: cell-based; conditions: K562, 48 h
Leishmania major = assay: Antileishmanial activity against promastigote stage of Leishmania major assessed as inhibition of parasite proliferation after 48 hrs by Alamar Blue assay; format: functional, organism-based
[2] = molecular target: Trypanothione reductase (Trypanosoma brucei brucei) (UniProt P39051); assay: Inhibition of recombinant Trypanosoma brucei trypanothione reductase at 100 uM in presence of NADPH, trypanothione disulphide
Procedure, shortened: (§1)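 T. brucei TR (1 µM) preincubated at 25 °C in 200 µL TR assay buffer with 400 µM NADPH and compound (25, 50 or 100 µM) or DMSO (5%). At 10, 30, 60, 120 and 180 min, a 5 µL aliquot went into a 1 mL standard assay with 100 µM NADPH, started with 100 µM trypanothione disulfide. Absorbance decrease at 340 nm followed at 25 °C.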

[3] = molecular target: Trypanothione reductase (Trypanosoma brucei brucei) (UniProt P39051); assay: Inhibition of recombinant Trypanosoma brucei trypanothione reductase at 25 uM in presence of NADPH, trypanothione disulphide; procedure, shortened: as §1
[4] = molecular target: T1, Tryparedoxin peroxidase (Trypanosoma brucei) (UniProt Q9GU47); assay: Time dependent inhibition of Trypanosoma brucei tryparedoxin peroxidase preincubated for 10 mins in presence of NADPH, tryparedoxin, T(SH)2 followed by addition of hydrogen peroxide
T1 sequence (whole entry): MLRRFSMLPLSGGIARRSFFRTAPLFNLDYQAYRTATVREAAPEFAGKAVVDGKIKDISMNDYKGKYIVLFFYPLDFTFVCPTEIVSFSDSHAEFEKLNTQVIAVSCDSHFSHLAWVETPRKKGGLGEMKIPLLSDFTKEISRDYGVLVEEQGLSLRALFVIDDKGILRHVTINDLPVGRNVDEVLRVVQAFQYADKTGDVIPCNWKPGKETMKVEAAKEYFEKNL
Procedure, shortened: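 Peroxidase cascade mixture of NADPH, T. brucei TR, tryparedoxin, peroxidase, T(SH)2 and inhibitor incubated 10 min, then reaction started with H2O2.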

[5] = molecular target: Trypanothione reductase (Trypanosoma brucei brucei) (UniProt P39051); conditions: 50 uM

Chain of Trypanothione reductase (Trypanosoma brucei brucei) (P39051 whole entry, looked up): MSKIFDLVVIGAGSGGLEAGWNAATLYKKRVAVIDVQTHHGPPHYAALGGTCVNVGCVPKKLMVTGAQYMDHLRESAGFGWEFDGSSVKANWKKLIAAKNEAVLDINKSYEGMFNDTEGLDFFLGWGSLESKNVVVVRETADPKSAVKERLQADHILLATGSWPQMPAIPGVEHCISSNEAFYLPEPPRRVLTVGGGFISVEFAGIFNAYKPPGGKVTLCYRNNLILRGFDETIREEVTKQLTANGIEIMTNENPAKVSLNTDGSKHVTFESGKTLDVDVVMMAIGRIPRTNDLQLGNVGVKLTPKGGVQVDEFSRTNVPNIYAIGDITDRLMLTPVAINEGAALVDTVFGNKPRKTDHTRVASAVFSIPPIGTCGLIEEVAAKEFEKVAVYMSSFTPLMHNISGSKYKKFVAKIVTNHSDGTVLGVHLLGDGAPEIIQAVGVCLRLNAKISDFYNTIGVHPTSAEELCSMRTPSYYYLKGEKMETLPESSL

Row | inhibition [1] | inhibition [2] | inhibition [3] | TDI [4] | inhibition [5] | SMILES | IC50 (K562) | IC50 (Leishmania major)
1 | inactive | inactive | – | – | – | CC(=O)N1c2ccccc2Oc2ccc(Cl)cc21 | > 30 µM | > 100 µM
2 | inactive | – | – | – | – | N#CCC(=O)N1c2ccccc2Oc2ccccc21 | 23 µM | > 100 µM
3 | inactive | – | – | – | – | O=C(C(Cl)CCl)N1c2ccccc2Oc2ccccc21 (centres undefined) | – | 9.6 µM
4 | inactive | – | – | – | – | O=C(CCl)Nc1cc(Cl)ccc1Oc1ccccc1 | – | 42.6 µM
5 | inactive | – | – | – | – | O=C(CCl)N1c2cc(Cl)ccc2Oc2ccc(Cl)cc21 | 2.03 µM | 9.5 µM
6 | inactive | – | – | – | – | CC(Cl)C(=O)N1c2ccccc2Oc2ccccc21 (centres undefined) | > 30 µM | > 100 µM
7 | inactive | – | inactive | – | – | Clc1ccc2c(c1)Nc1ccccc1O2 | – | 69.2 µM
8 | inactive | – | – | – | – | O=C(CCl)N1c2ccccc2CCc2ccccc21 | 4.8 µM | 43.3 µM
9 | inactive | – | – | – | – | O=C(CCl)N1c2ccccc2Sc2ccc(Cl)cc21 | 3.2 µM | 10.4 µM
10 | inactive | – | – | inactive | – | O=C(CCl)N1c2ccccc2Sc2ccccc21 | 5 µM | 9.3 µM
11 | inactive | – | – | – | – | O=C(CCl)n1c2ccccc2c2ccccc21 | 6.44 µM | > 100 µM
12 | inactive | – | – | – | – | O=C(CCCl)N1c2ccccc2Oc2ccc(Cl)cc21 | 10.2 µM | 15.7 µM
13 | inactive | – | – | – | – | O=C(CBr)N1c2ccccc2Oc2ccc(Cl)cc21 | 6.15 µM | > 100 µM
14 | inactive | – | – | – | – | O=C(C(Cl)Cl)N1c2ccccc2Oc2ccccc21 | > 30 µM | 82 µM
15 | inactive | – | – | – | – | O=C(CCl)N1c2ccccc2C=Cc2ccccc21 | 6.2 µM | 48.1 µM
16 | inactive | – | – | – | inactive | O=C(CCl)N1c2ccccc2Oc2ccc(Cl)cc21 | 3 µM | 7.6 µM

Continued, compound first:

Row | SMILES | inhibition [1] | inhibition [2] | inhibition [3] | TDI [4] | inhibition [5] | IC50 (K562) | IC50 (Leishmania major)
17 | O=C(CCCl)N1c2ccccc2Oc2ccccc21 | inactive | – | – | – | – | 15.2 µM | 39.1 µM
18 | O=C(CCCCl)N1c2ccccc2Oc2ccc(Cl)cc21 | inactive | – | – | – | – | > 90 µM | > 100 µM
19 | ClCCN1c2ccccc2Oc2ccc(Cl)cc21 | inactive | – | – | – | – | – | > 100 µM
20 | NC[C@@H]1O[C@H](O[C@H]2[C@@H](O)[C@H](O[C@@H]3[C@@H](O)[C@H](N)C[C@H](N)[C@H]3O[C@H]3O[C@H](CO)[C@@H](O)[C@H](O)[C@H]3N)O[C@@H]2CO)[C@H](N)[C@@H](O)[C@@H]1O [PAROMOMYCIN] | – | – | – | – | – | – | > 100 µM
21 | O=C(CCl)N1c2ccccc2COc2ccc(Cl)cc21 | inactive | – | – | inactive | – | 3.3 µM | 7.2 µM
22 | O=C(CCl)N(c1ccccc1)c1cccc(Cl)c1 | inactive | – | – | – | – | – | 40.3 µM
23 | N=C(N)c1ccc(OCCCCCOc2ccc(C(=N)N)cc2)cc1 | – | – | – | – | – | – | 84 µM
24 | CCCCCCCCCCCCCCCCOP(=O)([O-])OCC[N+](C)(C)C [MILTEFOSINE] | – | – | – | – | – | – | 36 µM
25 | C[C@@H]1[C@H](O)[C@@H](C)/C=C/C=C/C=C/C=C/C=C/C=C/C=C/[C@H](O[C@@H]2O[C@H](C)[C@@H](O)[C@H](N)[C@@H]2O)C[C@@H]2O[C@](O)(C[C@@H](O)C[C@@H](O)[C@H](O)CC[C@@H](O)C[C@@H](O)CC(=O)O[C@H]1C)C[C@H](O)[C@H]2C(=O)O [AMPHOTERICIN B] | – | – | – | – | – | – | 0.33 µM
26 | O=C(CCl)N1c2ccccc2Oc2ccc(C(F)(F)F)cc21 | inactive | – | – | – | – | – | 9.6 µM
